# Data: ChEMBL document CHEMBL4706620, “Design, synthesis, biological activity evaluation of 3-(4-phenyl-1H-imidazol-2-yl)-1H-pyrazole derivatives as potent JAK 2/3 and aurora A/B kinases multi-targeted inhibitors” (Eur J Med Chem, 2021)
# Calls of active or inactive are those of the source. The calls are words filed in the database; no cut-off is given here.
# Experiments:
# HCT-116 [1] = test: Cell cycle arrest in human HCT116 cells assessed as accumulation of diploid cells at G2 phase at 1 uM incubated for 48 hrs by propidium iodide staining based flow cytometric analysis (reference value: 10.46 %); type: functional
# Homo sapiens [2] = species on record: Homo sapiens; test: Selectivity for JAK3 (unknown origin) over Aurora B (unknown origin)
# Homo sapiens [3] = species on record: Homo sapiens; test: Selectivity for JAK2 (unknown origin) over Aurora B (unknown origin)
# HCT-116 [4] = test: Cell cycle arrest in human HCT116 cells assessed as accumulation of diploid cells at S phase at 10 uM incubated for 48 hrs by propidium iodide staining based flow cytometric analysis (reference value: 11.92 %); type: functional
# K562 [5] = test: Cell cycle arrest in human K562 cells assessed as accumulation of diploid cells at S phase at 1 uM incubated for 48 hrs by propidium iodide staining based flow cytometric analysis (reference value: 35.94 %); type: functional
# K562 [6] = test: Cell cycle arrest in human K562 cells assessed as accumulation of diploid cells at G2 phase at 10 uM incubated for 48 hrs by propidium iodide staining based flow cytometric analysis (reference value: 7.73 %); type: functional
# HCT-116 [7] = test: Cell cycle arrest in human HCT116 cells assessed as accumulation of diploid cells at G1 phase at 20 uM incubated for 48 hrs by propidium iodide staining based flow cytometric analysis (reference value: 77.62 %); type: functional
# K562 [8] = test: Cell cycle arrest in human K562 cells assessed as accumulation of diploid cells at G2 phase at 20 uM incubated for 48 hrs by propidium iodide staining based flow cytometric analysis (reference value: 7.73 %); type: functional
# K562 [9] = test: Cell cycle arrest in human K562 cells assessed as accumulation at […] phase at 1 uM incubated for 48 hrs by propidium iodide staining based flow cytometric analysis (reference value: 1.90 %); type: functional
# [10] = target: T1, Aurora kinase A (Homo sapiens) (UniProt O14965); test: Inhibition of Aurora A phosphorylation in human K562 cells incubated for 48 hrs by Western blot analysis; type: cell-based; conditions: dose 1-20 µM
# T1 sequence (whole entry): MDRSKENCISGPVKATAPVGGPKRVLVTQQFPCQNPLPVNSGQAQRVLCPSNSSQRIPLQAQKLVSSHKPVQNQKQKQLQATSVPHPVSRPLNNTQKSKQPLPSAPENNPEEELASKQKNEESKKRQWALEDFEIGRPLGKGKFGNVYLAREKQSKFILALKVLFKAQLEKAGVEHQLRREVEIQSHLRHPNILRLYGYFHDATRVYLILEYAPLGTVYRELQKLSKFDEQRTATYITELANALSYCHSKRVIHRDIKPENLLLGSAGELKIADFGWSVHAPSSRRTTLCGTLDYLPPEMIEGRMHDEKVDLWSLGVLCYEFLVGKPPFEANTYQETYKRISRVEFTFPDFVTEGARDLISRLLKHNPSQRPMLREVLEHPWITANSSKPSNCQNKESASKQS
# How it was run: (§1)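 K562 or HCT116 cells treated 48 h at 1, 10 and 20 µM alongside untreated control; lysed in cold RIPA, protein by BCA, SDS-PAGE, nitrocellulose transfer, 5% milk block, primary antibody overnight at 4 °C, secondary 1 h; p-Aurora A, p-Aurora B, p-STAT3, p-STAT5 probed with GAPDH loading control.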
# Homo sapiens [11] = species on record: Homo sapiens; test: Selectivity for JAK2 (unknown origin) over Aurora A (unknown origin)
# Homo sapiens [12] = species on record: Homo sapiens; test: Selectivity for JAK3 (unknown origin) over Aurora A (unknown origin)
# K562 [13] = test: Cell cycle arrest in human K562 cells assessed as accumulation of diploid cells at G1 phase at 20 uM incubated for 48 hrs by propidium iodide staining based flow cytometric analysis (reference value: 56.33 %); type: functional
# K562 [14] = test: Cell cycle arrest in human K562 cells assessed as accumulation of diploid cells at G2 phase at 1 uM incubated for 48 hrs by propidium iodide staining based flow cytometric analysis (reference value: 7.73 %); type: functional
# HCT-116 [15] = test: Cell cycle arrest in human HCT116 cells assessed as accumulation of diploid cells at G2 phase at 20 uM incubated for 48 hrs by propidium iodide staining based flow cytometric analysis (reference value: 10.46 %); type: functional
# HCT-116 [16] = test: Antiproliferative activity against human HCT116 cells assessed as reduction in cell growth measured after 72 hrs by CCK8 assay; type: functional, cell-based; conditions: HCT-116, 72 h
# JAK2/JAK3 (Homo sapiens) [17] = target: T2, JAK2/JAK3 (Homo sapiens) (UniProt P52333+O60674); test: Inhibition of JAK2/3 in human HCT116 cells assessed as inhibition of STAT3 phosphorylation at 1 to 20 uM measured after 48 hrs by Western blot analysis; type: cell-based; conditions: HCT-116, dose 1-20 µM; how it was run: as §1
# T2 sequence (O60674 whole entry, looked up): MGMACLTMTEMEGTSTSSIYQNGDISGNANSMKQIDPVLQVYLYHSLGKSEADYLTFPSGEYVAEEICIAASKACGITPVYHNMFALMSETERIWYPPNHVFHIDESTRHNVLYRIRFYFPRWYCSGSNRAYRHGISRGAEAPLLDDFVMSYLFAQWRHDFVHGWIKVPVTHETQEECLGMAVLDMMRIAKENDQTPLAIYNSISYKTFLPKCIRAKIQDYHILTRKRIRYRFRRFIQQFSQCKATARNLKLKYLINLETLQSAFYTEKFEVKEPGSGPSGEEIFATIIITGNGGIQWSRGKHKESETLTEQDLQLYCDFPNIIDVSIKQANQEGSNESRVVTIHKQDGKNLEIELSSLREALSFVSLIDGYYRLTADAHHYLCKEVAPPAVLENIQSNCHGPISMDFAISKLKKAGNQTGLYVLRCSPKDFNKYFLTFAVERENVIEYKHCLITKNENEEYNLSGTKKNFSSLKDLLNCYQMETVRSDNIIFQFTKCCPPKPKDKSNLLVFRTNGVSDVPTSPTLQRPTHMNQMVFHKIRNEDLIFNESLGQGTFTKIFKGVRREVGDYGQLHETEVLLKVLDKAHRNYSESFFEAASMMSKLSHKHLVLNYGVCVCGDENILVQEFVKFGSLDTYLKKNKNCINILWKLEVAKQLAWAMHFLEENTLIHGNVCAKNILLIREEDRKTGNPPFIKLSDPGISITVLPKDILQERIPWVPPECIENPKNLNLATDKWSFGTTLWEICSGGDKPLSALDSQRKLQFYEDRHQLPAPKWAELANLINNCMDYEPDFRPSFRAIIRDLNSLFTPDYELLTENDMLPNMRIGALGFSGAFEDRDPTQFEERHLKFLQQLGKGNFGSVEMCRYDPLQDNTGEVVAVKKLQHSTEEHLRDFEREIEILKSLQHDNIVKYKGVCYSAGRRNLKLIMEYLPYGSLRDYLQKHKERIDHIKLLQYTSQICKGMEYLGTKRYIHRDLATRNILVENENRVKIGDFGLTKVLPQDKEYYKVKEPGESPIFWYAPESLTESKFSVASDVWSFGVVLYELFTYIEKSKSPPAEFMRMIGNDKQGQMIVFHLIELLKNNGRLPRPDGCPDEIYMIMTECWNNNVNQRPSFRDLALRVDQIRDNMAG
# T2 sequence (P52333 whole entry, looked up): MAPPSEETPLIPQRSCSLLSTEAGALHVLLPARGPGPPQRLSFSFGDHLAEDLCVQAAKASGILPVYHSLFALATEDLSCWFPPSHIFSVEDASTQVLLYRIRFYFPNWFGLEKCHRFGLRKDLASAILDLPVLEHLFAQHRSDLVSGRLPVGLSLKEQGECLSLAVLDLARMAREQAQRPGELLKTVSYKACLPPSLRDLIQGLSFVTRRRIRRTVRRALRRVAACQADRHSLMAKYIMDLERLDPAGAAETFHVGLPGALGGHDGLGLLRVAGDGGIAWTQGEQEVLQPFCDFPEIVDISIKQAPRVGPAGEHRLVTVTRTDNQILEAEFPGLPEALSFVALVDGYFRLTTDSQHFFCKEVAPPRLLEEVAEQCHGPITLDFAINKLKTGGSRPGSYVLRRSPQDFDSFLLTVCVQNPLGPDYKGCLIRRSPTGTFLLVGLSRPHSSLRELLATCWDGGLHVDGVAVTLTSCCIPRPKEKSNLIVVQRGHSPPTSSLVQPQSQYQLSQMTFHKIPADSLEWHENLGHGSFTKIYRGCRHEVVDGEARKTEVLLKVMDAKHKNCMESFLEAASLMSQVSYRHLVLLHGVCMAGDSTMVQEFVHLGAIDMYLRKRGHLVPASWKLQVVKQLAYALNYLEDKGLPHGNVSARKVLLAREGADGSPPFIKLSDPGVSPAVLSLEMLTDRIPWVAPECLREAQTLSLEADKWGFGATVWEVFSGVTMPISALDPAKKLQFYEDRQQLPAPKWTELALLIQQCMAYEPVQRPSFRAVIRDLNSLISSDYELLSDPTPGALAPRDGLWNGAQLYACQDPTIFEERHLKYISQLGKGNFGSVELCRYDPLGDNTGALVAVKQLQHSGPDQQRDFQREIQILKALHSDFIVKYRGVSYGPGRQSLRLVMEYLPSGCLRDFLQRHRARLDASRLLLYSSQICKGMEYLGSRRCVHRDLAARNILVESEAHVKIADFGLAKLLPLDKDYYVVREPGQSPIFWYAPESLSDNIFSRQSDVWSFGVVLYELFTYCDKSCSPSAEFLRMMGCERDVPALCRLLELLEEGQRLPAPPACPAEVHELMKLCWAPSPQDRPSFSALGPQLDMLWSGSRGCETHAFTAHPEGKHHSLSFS
# Aurora kinase B = Aurora kinase B (Homo sapiens, UniProt Q96GD4); test: Inhibition of Aurora B (unknown origin) incubated for 40 mins in presence of ATP by Kinase-glo luminescence assay
# Sequence of Aurora kinase B (Q96GD4 whole entry): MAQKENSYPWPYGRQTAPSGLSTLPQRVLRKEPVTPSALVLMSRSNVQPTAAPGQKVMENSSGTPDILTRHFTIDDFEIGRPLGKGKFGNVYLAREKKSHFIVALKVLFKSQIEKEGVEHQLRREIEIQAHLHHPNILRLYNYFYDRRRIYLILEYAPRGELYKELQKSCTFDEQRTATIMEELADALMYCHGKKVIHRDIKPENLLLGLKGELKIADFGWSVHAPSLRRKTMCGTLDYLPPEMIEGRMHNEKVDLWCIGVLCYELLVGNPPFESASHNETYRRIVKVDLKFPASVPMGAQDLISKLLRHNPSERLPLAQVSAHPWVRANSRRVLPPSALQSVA
# How it was run: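 Kinase reaction at 30 °C for 40 min in 40 mM Tris pH 7.4, 10 mM MgCl2, 0.1 mg/ml BSA, 1 mM DTT, 10 µM ATP, kinase plus substrate; compounds added from 10% DMSO dilutions (1% DMSO final). Remaining ATP measured by Kinase-Glo Plus luminescence; IC50 from nonlinear regression, normalized dose-response fit.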
# HCT-116 [18] = test: Cell cycle arrest in human HCT116 cells assessed as accumulation of diploid cells at S phase at 20 uM incubated for 48 hrs by propidium iodide staining based flow cytometric analysis (reference value: 11.92 %); type: functional
# HCT-116 [19] = test: Cell cycle arrest in human HCT116 cells assessed as accumulation at […] phase at 10 uM incubated for 48 hrs by propidium iodide staining based flow cytometric analysis (reference value: 2.01 %); type: functional
# K562 [20] = test: Cell cycle arrest in human K562 cells assessed as accumulation at […] phase at 20 uM incubated for 48 hrs by propidium iodide staining based flow cytometric analysis (reference value: 1.90 %); type: functional
# HCT-116 [21] = test: Cell cycle arrest in human HCT116 cells assessed as accumulation of diploid cells at S phase at 1 uM incubated for 48 hrs by propidium iodide staining based flow cytometric analysis (reference value: 11.92 %); type: functional
# K562 [22] = test: Antiproliferative activity against human K562 cells assessed as reduction in cell growth measured after 72 hrs by CCK8 assay; type: functional, cell-based; conditions: K562, 72 h
# JAK2/JAK3 (Homo sapiens) [23] = target: T2, JAK2/JAK3 (Homo sapiens); test: Inhibition of JAK2/3 in human K562 cells assessed as inhibition of STAT3 phosphorylation at 1 to 20 uM measured after 48 hrs by Western blot analysis; type: cell-based; conditions: dose 1-20 µM; how it was run: as §1
# K562 [24] = test: Cell cycle arrest in human K562 cells assessed as accumulation of diploid cells at G1 phase at 10 uM incubated for 48 hrs by propidium iodide staining based flow cytometric analysis (reference value: 56.33 %); type: functional
# JAK2/JAK3 (Homo sapiens) [25] = target: T2, JAK2/JAK3 (Homo sapiens); test: Inhibition of JAK2/3 in human K562 cells assessed as inhibition of STAT5 phosphorylation at 1 to 20 uM measured after 48 hrs by Western blot analysis; type: cell-based; conditions: dose 1-20 µM; how it was run: as §1
# K562 [26] = test: Cell cycle arrest in human K562 cells assessed as accumulation of diploid cells at G1 phase at 1 uM incubated for 48 hrs by propidium iodide staining based flow cytometric analysis (reference value: 56.33 %); type: functional
# HCT-116 [27] = test: Cell cycle arrest in human HCT116 cells assessed as accumulation at […] phase at 20 uM incubated for 48 hrs by propidium iodide staining based flow cytometric analysis (reference value: 2.01 %); type: functional
compound,measurement,setting,value
O=C(Nc1c[nH]nc1-c1nc(-c2ccc(CN3CCOCC3)cc2)c[nH]1)c1cccc(Cl)c1,Activity,HCT-116 [1],13.34%
same,Selectivity ratio,Homo sapiens [2],20
same,Selectivity ratio,Homo sapiens [3],20
same,Activity,HCT-116 [4],17.27%
same,Activity,K562 [5],35.82%
same,Activity,K562 [6],16.27%
same,Activity,HCT-116 [7],57.52%
same,Activity,K562 [8],19%
same,Activity,K562 [9],1.9%
same,inhibition,[10],Dose-dependent effect
same,Selectivity ratio,Homo sapiens [11],20
same,Selectivity ratio,Homo sapiens [12],20
same,Activity,K562 [13],45.9%
same,Activity,K562 [14],8.12%
same,Activity,HCT-116 [15],24.55%
same,IC50,HCT-116 [16],15.1 µM
same,inhibition,JAK2/JAK3 (Homo sapiens) [17],Active
same,IC50,Aurora kinase B,583 nM
same,Activity,HCT-116 [18],17.92%
same,Activity,HCT-116 [19],2.01%
same,Activity,K562 [20],2.06%
same,Activity,HCT-116 [21],14.46%
same,IC50,K562 [22],6.73 µM
same,inhibition,JAK2/JAK3 (Homo sapiens) [23],Active
same,Activity,K562 [24],47.87%
same,inhibition,JAK2/JAK3 (Homo sapiens) [25],Active
same,Activity,K562 [26],56.05%
same,Activity,HCT-116 [27],1.98%
